Source: ChEMBL document CHEMBL1250520, “Antitumor agents. 280. Multidrug resistance-selective desmosdumotin B analogues” (2010)
pEC50: −log10 of the molar value. Active and inactive are the calls of the source. No cut-off for these calls is given here.

What was measured:
KB = test: Anticancer activity against human KB cells after 3 days by SRB assay; format: functional; conditions: 72 h, read-out: ED50 (the source's name)
Summary of the method: (§1)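 Cells seeded at 1500–7500 per well, compounds added from DMSO-diluted stock, grown 3 days in RPMI-1640 with 25mM HEPES, 0.25% sodium bicarbonate, 10% FBS and kanamycin. Attached cells fixed in cold 50% TCA, stained with 0.4% sulforhodamine B, absorbance read at 562 nm after dye solubilization. ED50 is the 50% growth-reduction concentration, averaged from at least three independent determinations.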

[1] = Anticancer activity against human KBVIN cells after 3 days by SRB assay; format: functional; conditions: 72 h, read-out: ED50 (the source's name); summary of the method: as §1
[2] = Selectivity ratio of ED50 for human KB cells to ED50 for human KBVIN cells; format: functional
Summary of the method: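 Ratio of KB ED50 to KB-VIN ED50. Both values come from a 3-day sulforhodamine B assay with absorbance read at 562 nm. Cells were seeded at 1500–7500 per well and dosed from DMSO-diluted stock. Each ED50 is the mean of at least three independent determinations.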

[3] = Anticancer activity against human Hep3B cells after 3 days by SRB assay; format: functional, Hep 3B2; conditions: 72 h
[4] = Anticancer activity against vincristine-resistant human Hep3B cells after 3 days by SRB assay; format: functional, Hep 3B2; conditions: 72 h
Hep 3B2 = test: Selectivity ratio of GI50 for human Hep3B cells to ED50 vincristine-resistant Hep3B cells; format: functional
KBVIN [5] = test: Inhibition of Pgp efflux pump in human KBVIN cells by calcein AM assay; format: cell-based
Summary of the method: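 KB-VIN cells, 10,000 per well, were grown 24 h in RPMI-1640 with 5% FBS. They were preincubated with compounds for 30 min at 37°C, then given fresh medium with 1 µM calcein-AM plus compounds for 30 min at 37°C in the dark. After cold PBS wash and hypotonic Tris-HCl lysis, fluorescence was read at Ex 494/Em 517 nm. Data pooled from two or more independent experiments.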

KBVIN [6] = test: Induction of apoptosis in human KBVIN cells assessed as DNA fragmentation after 1 days by ELISA; format: functional, cell-based
Summary of the method: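 Apoptosis in KB-VIN cells, including co-treatment with verapamil, read out by a Cell Death Detection ELISA PLUS kit.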

In the case of CCC1=C(O)c2c(oc(-c3ccccc3)cc2=O)C(CC)(CC)C1=O [6,8,8-TRIETHYL DESMOSDUMOTIN B], the pEC50 (KB) was < 3.63, the pEC50 [1] was 5.97 and the “Ratio ED50” value [2] was >221. For the same compound, the GI50 [3] was 47.6 µM, the GI50 [4] was 1.57 µM and the RatioGI50 (Hep 3B2) was 30. For the same compound, the inhibition (KBVIN [5]) was “inactive” and the Activity (KBVIN [6]) was “Active”.
